Results: ChEMBL document CHEMBL5154634, “A Modular Synthetic Route Involving N-Aryl-2-nitrosoaniline Intermediates Leads to a New Series of 3-Substituted Halogenated Phenazine Antibacterial Agents” (J Med Chem, 2021)
In brackets after ≈: the same amount, converted by molar mass. Activity calls are given as the source filed them. The rule behind the calls is not given here.

Assays:
[1] = Dissociation constant, pKa of the compound at 125 uM by UV-vis spectrophotometric analysis; assay type: physicochemical
Summary of the method: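 Compound at 125 μM final in phosphate buffers (KH₂PO₄/Na₂HPO₄) in 1:1 water/methanol, pH 4.07–9.66; ammonium hydroxide added for pH above 9.80. UV-vis scans 200–800 nm to find λmax of phenol and phenolate forms. Absorbance at each λmax plotted against pH.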

[2] = system: Staphylococcus epidermidis; assay: Antibiofilm activity against methicillin-resistant Staphylococcus epidermidis ATCC 35984 biofilms assessed as biofilm eradication incubated for 24 hrs followed by incubation for 24 hrs in fresh medium by Calgary biofilm device assay; assay type: functional
Summary of the method: (§1)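 Calgary biofilm device. Mid-log culture diluted 1000-fold in TSB with 0.5% glucose; biofilms grown on pegs 24 h at 37 °C. Pegs washed and challenged with twofold compound dilutions for 24 h at 37 °C, then moved to fresh medium for 24 h. MBEC is the lowest concentration leaving wells non-turbid. At least three independent experiments.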

[3] = system: Staphylococcus aureus; assay: Antibiofilm activity against methicillin-resistant Staphylococcus aureus BAA-1707 biofilms assessed as biofilm killing at MBEC measured by CBD assay; assay type: functional
[4] = system: Staphylococcus epidermidis; assay: Antibiofilm activity against methicillin-resistant Staphylococcus epidermidis ATCC 35984 biofilms assessed as reduction of viable biofilm cells at MBEC measured by CBD assay; assay type: functional
Summary of the method: (§2)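 After the Calgary biofilm device assay, treated and untreated pegs were removed, sonicated 30 min in PBS and plated for CFU per peg. Log10 reduction of viable biofilm cells at the MBEC determined by comparison with untreated pegs. At least three independent experiments.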

[5] = system: Staphylococcus aureus; assay: Antibacterial activity against methicillin-resistant Staphylococcus aureus 147 assessed as bacterial growth inhibition; assay type: functional
[6] = system: Staphylococcus aureus; assay: Antibiofilm activity against methicillin-resistant Staphylococcus aureus BAA-1707 biofilms assessed as biofilm eradication incubated for 24 hrs followed by incubation for 24 hrs in fresh medium by Calgary biofilm device assay; assay type: functional; summary of the method: as §1
[7] = system: Staphylococcus aureus; assay: Antibacterial activity against methicillin-resistant Staphylococcus aureus 138 assessed as bacterial growth inhibition; assay type: functional
[8] = system: J774; assay: Cytotoxicity against mouse J774 cells assessed as reduction in cell viability […] by Alamar blue assay; assay type: toxicity, cell-based
[9] = system: Mycobacterium tuberculosis; assay: Antibacterial activity against Mycobacterium tuberculosis H37Ra ATCC 25177 assessed as bacterial growth inhibition incubated for 7 days by absorbance based analysis; assay type: functional; settings: H37Ra ATCC 25177, 168 h, time 7 day
Summary of the method: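 H37Ra grown 2 weeks in Middlebrook 7H9, then diluted to OD600 0.01. Compounds added in twofold dilutions, final 0.024–50 μM, with 0.5% DMSO and streptomycin as positive control. Incubated 7 days at 37 °C. MIC is the lowest concentration with no growth, with OD600 recorded. At least three independent experiments.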

[10] = system: HeLa; assay: Cytotoxicity against human HeLa cells assessed as reduction in cell viability incubated for 24 hrs by LDH release assay; assay type: toxicity, cell-based
Summary of the method: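 HeLa cells in DMEM with 10% FBS, treated at 70–80% confluence with 25, 50 and 100 μM for 24 h. LDH in supernatant measured by 30 min reaction at room temperature, then stop solution and absorbance at 490 nm. Controls: 2% Triton X-100 (maximum), medium only, DMSO vehicle. Three independent experiments.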

[11] = system: Staphylococcus epidermidis; assay: Antibacterial activity against methicillin-resistant Staphylococcus epidermidis ATCC 35984 assessed as bacterial growth inhibition incubated for 16 hrs by broth microdilution susceptibility test; assay type: functional
Summary of the method: (§3)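 CLSI broth microdilution with 11 twofold dilutions (0.05–50 μM). About 10^5 cells per well from a log-phase culture. DMSO vehicle up to 0.5% v/v. At least three independent experiments.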

[12] = system: Staphylococcus epidermidis; assay: Bactericidal activity against methicillin-resistant Staphylococcus epidermidis ATCC 35984 planktonic cells assessed as planktonic eradication incubated for 24 hrs followed by incubation for overnight in fresh medium by Calgary biofilm device assay; assay type: functional
Summary of the method: (§4)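 Calgary biofilm device. Biofilms grown 24 h at 37 °C in TSB with 0.5% glucose, then challenged 24 h with twofold compound dilutions. 20 μL of challenge medium transferred into fresh TSB with 0.5% glucose and incubated overnight at 37 °C. MBC is the concentration with no visible turbidity. At least three independent experiments.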

[13] = system: Staphylococcus aureus; assay: Antibacterial activity against methicillin-resistant Staphylococcus aureus BAA-1707 assessed as bacterial growth inhibition incubated for 16 hrs by broth microdilution susceptibility test; assay type: functional; summary of the method: as §3
[14] = system: Enterococcus faecium; assay: Bactericidal activity against methicillin-resistant vancomycin-resistant Enterococcus faecium ATCC 700221 planktonic cells assessed as planktonic eradication incubated for 24 hrs followed by incubation for overnight in fresh medium by Calgary biofilm device assay; assay type: functional; summary of the method: as §4
[15] = system: Mycobacterium tuberculosis; assay: Antibacterial activity against Mycobacterium tuberculosis CDC1551 assessed as bacterial growth inhibition incubated for 5 days by luminescence based analysis; assay type: functional; settings: CDC1551, 120 h, time 5 day
Summary of the method: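 Bioluminescent Mtb-lux CDC1551 reporter grown in Middlebrook 7H9 with 0.05% Tween 80, 10% OADC and kanamycin to OD600 0.4–0.8, then diluted to OD600 0.02. Added to twofold drug dilutions (0.003–200 μM). Incubated 5 days at 37 °C, 5% CO2. Luminescence read against 1% DMSO and 10 μM rifampicin controls to give % growth inhibition. MIC taken from a modified Gompertz fit.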

[16] = system: Staphylococcus aureus; assay: Antibacterial activity against methicillin-resistant Staphylococcus aureus clinical isolate 2 assessed as bacterial growth inhibition; assay type: functional
[17] = system: Staphylococcus aureus; assay: Antibacterial activity against methicillin-resistant Staphylococcus aureus 129 assessed as bacterial growth inhibition; assay type: functional
[18] = system: Erythrocyte; assay: Hemolytic activity against human RBC at 200 uM measured after 1 hr; assay type: toxicity, cell-based
Summary of the method: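 2% hRBCs exposed to compound at 200 μM final, added from DMSO stock, for 1 h at 37 °C. Supernatant OD read at 405 nm. Hemolysis normalized between DMSO (0%) and Triton X (100%); three independent experiments.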

[19] = system: Staphylococcus aureus; assay: Antibacterial activity against methicillin-resistant Staphylococcus aureus 156 assessed as bacterial growth inhibition; assay type: functional
[20] = system: Staphylococcus aureus; assay: Antibacterial activity against methicillin-resistant Staphylococcus aureus clinical isolate 1 assessed as bacterial growth inhibition; assay type: functional
[21] = system: Staphylococcus aureus; assay: Bactericidal activity against methicillin-resistant Staphylococcus aureus BAA-1707 planktonic cells assessed as planktonic eradication incubated for 24 hrs followed by incubation for overnight in fresh medium by Calgary biofilm device assay; assay type: functional; summary of the method: as §4
[22] = system: Staphylococcus epidermidis; assay: Antibiofilm activity against methicillin-resistant Staphylococcus epidermidis ATCC 35984 biofilms assessed as reduction of viable biofilm cells at 3.13 uM measured by CBD assay; assay type: functional
[23] = system: Staphylococcus epidermidis; assay: Antibiofilm activity against methicillin-resistant Staphylococcus epidermidis ATCC 35984 biofilms assessed as biofilm killing at 3.13 uM measured by CBD assay; assay type: functional
[24] = system: Enterococcus faecalis; assay: Antibacterial activity against Enterococcus faecalis OG1RF ATCC 47077 assessed as bacterial growth inhibition incubated for 16 hrs by broth microdilution susceptibility test; assay type: functional
[25] = system: HepG2; assay: Cytotoxicity against human HepG2 cells assessed as reduction in cell viability […] by Alamar blue assay; assay type: toxicity, cell-based
[26] = system: Staphylococcus aureus; assay: Antibiofilm activity against methicillin-resistant Staphylococcus aureus BAA-1707 biofilms assessed as reduction of viable biofilm cells at MBEC measured by CBD assay; assay type: functional; summary of the method: as §2
[27] = system: Staphylococcus aureus; assay: Antibacterial activity against methicillin-resistant Staphylococcus aureus BAA-44 assessed as bacterial growth inhibition incubated for 16 hrs by broth microdilution susceptibility test; assay type: functional
Summary of the method: (§5)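 CLSI broth microdilution with 11 twofold dilutions (0.05–50 μM). Medium was LB for the staphylococci and BHI for VRE 700221. About 10^5 cells per well from a log-phase culture. […] DMSO vehicle up to 0.5% v/v. At least three independent experiments.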

[28] = system: Enterococcus faecium; assay: Antibacterial activity against vancomycin-resistant Enterococcus faecium ATCC 700221 assessed as bacterial growth inhibition incubated for 16 hrs by broth microdilution susceptibility test; assay type: functional; summary of the method: as §5
[29] = system: Enterococcus faecalis; assay: Bactericidal activity against […] Enterococcus faecalis OG1RF ATCC 47077 planktonic cells assessed as planktonic eradication incubated for 24 hrs followed by incubation for overnight in fresh medium by Calgary biofilm device assay; assay type: functional
Summary of the method: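 Calgary biofilm device in BHI. Biofilms grown 24 h at 37 °C and challenged 24 h with twofold compound dilutions. Challenge medium subcultured 1:10 into fresh BHI overnight at 37 °C. MBC is the concentration with no turbidity. At least three independent experiments.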

[30] = system: Enterococcus faecium; assay: Antibiofilm activity against methicillin-resistant vancomycin-resistant Enterococcus faecium ATCC 700221 biofilms assessed as biofilm eradication incubated for 24 hrs followed by incubation for 24 hrs in fresh medium by Calgary biofilm device assay; assay type: functional; summary of the method: as §1
[31] = Binding affinity to Fe2+ assessed as compound-Fe2+ complex formation by UV-vis spectroscopy

Compound: Oc1c(Br)c(Cl)c(Br)c2nc3c(Cl)cc(Cl)cc3nc12
- pKa at 125 µM [1]: 6.07
- MBEC [2]: 0.3 µM
- Activity [3]: 99.9%
- Activity [4]: 3.18 log10CFU
- MIC [5]: 0.47 µM (≈ 0.215 µg/mL)
- MBEC [6]: 3.13 µM
- MIC [7]: 0.47 µM (≈ 0.215 µg/mL)
- IC50 [8]: > 200 µM
- MIC [9]: 6.25 µM (≈ 2.86 µg/mL)
- IC50 [10]: > 100 µM
- MIC [11]: ≤ 0.05 µM
- MBC [12]: 0.59 µM (≈ 0.27 µg/mL)
- MIC [13]: 0.59 µM (≈ 0.27 µg/mL)
- MBC [14]: 0.39 µM (≈ 0.178 µg/mL)
- MIC [15]: 0.8 µM (≈ 0.366 µg/mL)
- MIC [16]: 0.47 µM (≈ 0.215 µg/mL)
- MIC [17]: 0.47 µM (≈ 0.215 µg/mL)
- Activity [18]: <= 1%
- MIC [19]: 0.47 µM (≈ 0.215 µg/mL)
- MIC [20]: 0.47 µM (≈ 0.215 µg/mL)
- MBC [21]: 1.56 µM (≈ 0.713 µg/mL)
- Activity [22]: 5 log10CFU
- Activity [23]: 99.999%
- MIC [24]: 0.3 µM (≈ 0.137 µg/mL)
- IC50 [25]: > 200 µM
- Activity [26]: 3.03 log10CFU
- MIC [27]: 0.15 µM (≈ 0.0686 µg/mL)
- MIC [28]: 0.08 µM (≈ 0.0366 µg/mL)
- MBC [29]: 3.13 µM (≈ 1.43 µg/mL)
- MBEC [30]: 0.2 µM
- Activity [31]: Active

Compound: COc1cccc(OC)c1C(=O)N[C@@H]1C(=O)N2[C@@H]1SC(C)(C)[C@@H]2C(=O)O [METHICILLIN]
- MIC [5]: ≥ 37.5 µM
- MIC [16]: ≥ 37.5 µM
- MIC [19]: ≥ 37.5 µM
- MIC [20]: ≥ 37.5 µM
